Test results reported in ChEMBL document CHEMBL4359825, “Synthesis of novel S-linked dihydroartemisinin derivatives and evaluation of their anticancer activity” (Eur J Med Chem, 2019).
pIC50: −log10 of the molar value. Active and inactive are the calls of the source. The calls are words filed in the database; no cut-off is given here.

Assays:
[1] = system: LNCaP; assay: Anticancer activity against human LNCAP cells assessed as cell viability measured after 72 hrs by MTT assay (reference value: 100 +/- 5.0 %); format: functional; set-up: concentration or dose not given beside the values
[2] = system: PC-3; assay: Anticancer activity against human PC3 cells assessed as cell viability measured after 72 hrs by MTT assay (reference value: 100 +/- 18.8 %); format: functional; set-up: concentration or dose not given beside the values
[3] = system: A-431; assay: Anticancer activity against human A431 cells assessed as cell viability measured after 72 hrs by MTT assay (reference value: 100 +/- 11.7 %); format: functional; set-up: concentration or dose not given beside the values
[4] = system: HeLa; assay: Anticancer activity against human HeLa cells assessed as cell viability measured after 72 hrs by MTT assay (reference value: 100 +/- 11.5 %); format: functional; set-up: concentration or dose not given beside the values
[5] = system: HepG2; assay: Anticancer activity against human HepG2 cells assessed as cell viability measured after 72 hrs by MTT assay (reference value: 100 +/- 6.5 %); format: functional; set-up: concentration or dose not given beside the values
[6] = system: MDA-MB-231; assay: Anticancer activity against human MDA-MB-231 cells assessed as cell viability measured after 72 hrs by MTT assay (reference value: 100 +/- 20.0 %); format: functional; set-up: concentration or dose not given beside the values
[7] = system: A549; assay: Anticancer activity against human A549 cells assessed as cell viability measured after 72 hrs by MTT assay (reference value: 100 +/- 9.6 %); format: functional; set-up: concentration or dose not given beside the values
[8] = system: PC-3; assay: Cell cycle arrest in human PC3 cells assessed as accumulation at G0/G1 phase at 3 uM measured after 48 hrs by RNase/propidium iodide staining based flow cytometry analysis (reference value: 35.13 %); format: functional
[9] = system: PC-3; assay: Cell cycle arrest in human PC3 cells assessed as accumulation at S phase at 3 uM measured after 48 hrs by RNase/propidium iodide staining based flow cytometry analysis (reference value: 42.03 %); format: functional
[10] = system: PC-3; assay: Cell cycle arrest in human PC3 cells assessed as accumulation at G2/M phase at 3 uM measured after 48 hrs by RNase/propidium iodide staining based flow cytometry analysis (reference value: 22.84 %); format: functional
[11] = system: PC-3; assay: Cell cycle arrest in human PC3 cells assessed as accumulation at G0/G1 phase at 10 uM measured after 48 hrs by RNase/propidium iodide staining based flow cytometry analysis (reference value: 35.13 %); format: functional
[12] = system: PC-3; assay: Cell cycle arrest in human PC3 cells assessed as accumulation at S phase at 10 uM measured after 48 hrs by RNase/propidium iodide staining based flow cytometry analysis (reference value: 42.03 %); format: functional
[13] = system: PC-3; assay: Cell cycle arrest in human PC3 cells assessed as accumulation at G2/M phase at 10 uM measured after 48 hrs by RNase/propidium iodide staining based flow cytometry analysis (reference value: 22.84 %); format: functional
[14] = system: PC-3; assay: Induction of apoptosis in human PC3 cells assessed as loss of cell morphology at 3 to 10 uM after 72 hrs by phase contrast microscopy; format: functional, cell-based
In short: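 PC-3 cells in exponential growth exposed to 3 or 10 μM for 72 h, washed gently with PBS, and apoptotic morphology recorded by phase-contrast microscopy.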

[15] = system: PC-3; assay: Induction of apoptosis in human PC3 cells assessed as nuclear condensation at 3 to 10 uM after 72 hrs by Hoechst 33342 staining based fluorescence microscopy; format: functional, cell-based
In short: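 PC-3 cells treated 72 h with 3 or 10 μM, stained with Hoechst 33342 for 15 min at room temperature in the dark, washed with PBS, and nuclei examined by fluorescence microscopy for condensation.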

[16] = system: PC-3; assay: Effect on Pin1 expression in human PC3 cells at 0.1 to 10 uM measured after 72 hrs by Western blot analysis; format: functional, cell-based
In short: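 Western blot: PC-3 seeded 1.25 × 10^5/well, exposed to 0.1–10 μM for 72 h. Lysed in 2× SDS buffer and sonicated; 20–25 μg protein run on 12% SDS gel, transferred to PVDF, blocked in 5% BSA/TBST. Primary antibodies overnight, secondary 1 h; ECL detection, β-actin loading control.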

[17] = system: PC-3; assay: Anticlonogenic activity against human PC3 cells assessed as reduction in colony formation at 10 uM incubated for 72 hrs supplemented with fresh medium containing measured after 15 days by colony formation assay; format: functional, cell-based
In short: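 Clonogenic assay: PC-3 seeded at 500 cells/well in six-well plates, allowed to adhere overnight, then treated. Medium and compound renewed every 72 h over 15 days. Colonies fixed with 3.7% formaldehyde for 20 min, stained with 0.4% crystal violet and counted. Three experiments, each in quadruplicate, expressed as fold change versus control.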

[18] = system: PC-3; assay: Anticancer activity against human PC3 cells assessed as reduction in cell viability measured after 72 hrs by MTT assay; format: functional, cell-based; settings: PC-3, 72 h
[19] = system: A-431; assay: Anticancer activity against human A431 cells assessed as reduction in cell viability measured after 72 hrs by MTT assay; format: functional, cell-based; settings: A-431, 72 h
[20] = system: HepG2; assay: Anticancer activity against human HepG2 cells assessed as reduction in cell viability measured after 72 hrs by MTT assay; format: functional, cell-based; settings: HepG2, 72 h
[21] = system: MDA-MB-231; assay: Anticancer activity against human MDA-MB-231 cells assessed as reduction in cell viability measured after 72 hrs by MTT assay; format: functional, cell-based; settings: MDA-MB-231, 72 h
[22] = Elimination half-life in Sprague-Dawley rat at 10 mg/kg administered as iv bolus dose by EC-HPLC analysis; format: ADME, organism-based; settings: in vivo, read-out: beta t1/2
[23] = Solubility of compound in water; format: physicochemical; settings: buffer

SMILES	Activity [1] [%]	Activity [2] [%]	Activity [3] [%]	Activity [4] [%]	Activity [5] [%]	Activity [6] [%]	Activity [7] [%]	also measured
C[C@H]1[C@H](Sc2ccc([N+](=O)[O-])cc2)O[C@@H]2O[C@@]3(C)CC[C@H]4[C@H](C)CC[C@@H]1[C@@]24OO3	46	50	44	50	56	98	70	
C[C@H]1[C@@H](Sc2ccc(Cl)cc2)O[C@@H]2O[C@@]3(C)CC[C@H]4[C@H](C)CC[C@@H]1[C@@]24OO3	37	99	36	41	36	70	52	
C[C@@H]1CC[C@H]2[C@@H](C)C(=O)O[C@@H]3O[C@@]4(C)CC[C@@H]1[C@]32OO4 [ARTEMISININ]								Activity [8]: 33.48%; Activity [9]: 44.42%; Activity [10]: 22.1%; Activity [11]: 35.55%; Activity [12]: 48.38%; Activity [13]: 16.07%; Activity [14]: Active; Activity [15]: Active; Activity [16]: inactive; Activity [17]: Active
C[C@H]1[C@H](Sc2nnnn2C)O[C@@H]2O[C@@]3(C)CC[C@H]4[C@H](C)CC[C@@H]1[C@@]24OO3	78	47	87	95	95	75	89	
CCCCCCS[C@@H]1O[C@@H]2O[C@@]3(C)CC[C@H]4[C@H](C)CC[C@@H]([C@H]1C)[C@@]24OO3	36	90	35	44	35	72	70	
C[C@H]1[C@@H](Sc2cccc(C(=O)O)c2)O[C@@H]2O[C@@]3(C)CC[C@H]4[C@H](C)CC[C@@H]1[C@@]24OO3	43	41	90	58	60	97	89	
C[C@H]1[C@H](Sc2ccc(C(=O)O)cc2)O[C@@H]2O[C@@]3(C)CC[C@H]4[C@H](C)CC[C@@H]1[C@@]24OO3	47	84	58	60	64	95	79	
COC(=O)CS[C@@H]1O[C@@H]2O[C@@]3(C)CC[C@H]4[C@H](C)CC[C@@H]([C@H]1C)[C@@]24OO3	60	32	75	79	80	98	91	
COC(=O)CS[C@H]1O[C@@H]2O[C@@]3(C)CC[C@H]4[C@H](C)CC[C@@H]([C@H]1C)[C@@]24OO3	71	44	77	80	94	99	97	
COC(=O)Cc1ccc(SC2O[C@@H]3O[C@@]4(C)CC[C@H]5[C@H](C)CC[C@@H]([C@H]2C)[C@@]35OO4)cc1 (stereo not given in full)	31	31	52	43	67	96	74	
CCCCS[C@@H]1O[C@@H]2O[C@@]3(C)CC[C@H]4[C@H](C)CC[C@@H]([C@H]1C)[C@@]24OO3	90	92	86	82	92	90	96	
C[C@H]1[C@H](Sc2ccc(Cl)cc2)O[C@@H]2O[C@@]3(C)CC[C@H]4[C@H](C)CC[C@@H]1[C@@]24OO3	37	70	42	48	42	97	55	
C[C@H]1[C@H](Sc2ccc3ccccc3n2)O[C@@H]2O[C@@]3(C)CC[C@H]4[C@H](C)CC[C@@H]1[C@@]24OO3	77	33	93	87	96	90	100	
C[C@H]1[C@@H](Sc2ccc(C(=O)O)cc2)O[C@@H]2O[C@@]3(C)CC[C@H]4[C@H](C)CC[C@@H]1[C@@]24OO3	41	32	31	55	45	64	76	
C[C@H]1[C@@H](Sc2ccc3ccccc3n2)O[C@@H]2O[C@@]3(C)CC[C@H]4[C@H](C)CC[C@@H]1[C@@]24OO3	41	39	44	63	72	78	87	
C[C@H]1[C@@H](Sc2nnnn2C)O[C@@H]2O[C@@]3(C)CC[C@H]4[C@H](C)CC[C@@H]1[C@@]24OO3	97	28	97	93	93	86	100	
CCCCCCS[C@H]1O[C@@H]2O[C@@]3(C)CC[C@H]4[C@H](C)CC[C@@H]([C@H]1C)[C@@]24OO3	46	39	45	49	41	39	55	pIC50 [18]: 5.24; pIC50 [19]: 5.40; pIC50 [20]: 4.97; pIC50 [21]: 5.40
C[C@H]1[C@@H](O)O[C@@H]2O[C@@]3(C)CC[C@H]4[C@H](C)CC[C@@H]1[C@@]24OO3 [ARTENIMOL]								half-life [22]: < 1 h; solubility [23]: Soluble
CCCCS[C@H]1O[C@@H]2O[C@@]3(C)CC[C@H]4[C@H](C)CC[C@@H]([C@H]1C)[C@@]24OO3	47	33	47	49	52	71	79	
